Source: PubChem BioAssay AID624314 (The Scripps Research Institute Molecular Screening Center, 2012)
Activity calls are given as the source filed them.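 Rule for the calls: active = relative activity ratio above 1.25 at every tested dose; inactive = the rest.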

Tested on: HEK293 3B-HSD promoter CAT reporter, ELISA absorbance
Experiment: CAT reporter under 3B-HSD promoter control – cell-based, absorbance, counter-screen for DAX1 (NR0B1) inhibitor project, late-stage follow-up (AID 624314)
Conditions: at 100 µM (top of the series)
Outline: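 Test system: transfected HEK293 cells with DAX-1, SF-1, 3β-HSD2 promoter CAT; times: compound exposure 16 h at 37 °C; measured by: colorimetric enzyme immunoassay of CAT protein, absorbance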

Structure (SMILES)	relative activity ratio
Cn1c(=O)n(C)c2cc(C(=O)Nc3ccc4c(c3)OCO4)ccc21	0.34 (inactive)
Cn1c(=O)n(C)c2cc(C(=O)Nc3ccc4c(c3)OCCO4)ccc21	0.26 (inactive)
